# ERAP1 inh = inhibitors of human ERAP1 aminopeptidase; AID 652197; Q9NZ08; recombinant ERAP1, Leu-AMC fluorescence, 60 min; 0.15% of 340,000 active; inhibition, % at 10.7 µM;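 active = mean replicate inhibition of at least 30%, or all replicates individually reaching that 30% level; inactive = mean below 30% and not every replicate reaching it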
# S100A4 inh HTS = blocks human S100A4 binding to myosin IIA peptide; 0.14% of 360,000 active; S100A4/TAMRA-MyoIIA peptide fluorescence polarization; P26447; inhibition, % at 10.7 µM; AID 652163;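 active = mean inhibition of at least 70% across replicates, with every replicate also reaching that level; inconclusive = mean inhibition reaches 70% but some replicates fall short; inactive = mean inhibition below 70%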
# Target sequence (P26447 whole entry, looked up): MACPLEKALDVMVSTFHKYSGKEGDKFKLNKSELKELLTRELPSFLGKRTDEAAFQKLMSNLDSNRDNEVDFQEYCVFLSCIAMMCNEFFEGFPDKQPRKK
#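 Compound dosing: one dose per compound; test system: human S100A4 monomer with TAMRA-labelled myosin IIA peptide; probe or stimulus: TAMRA-labelled myosin IIA heavy-chain peptide probe, 5 nM; medium: HEPES buffer with Ca2+, pH 7.2; schedule: 5 min incubation before reading; benchmarks: neutral control DMSO, positive control TFP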
# CAL PDZ FP-1 = human CAL PDZ-peptide interaction inhibition; Q9HD26; purified CAL PDZ, TMR-peptide fluorescence polarization, 1 h; inhibition, % at 20 µM; 0.02% of 330,000 active; AID 504414;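 active = highest replicate inhibition of at least 40%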
#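 System: tagged CAL PDZ domain. Schedule: 1 h room-temperature incubation prior to read. Signal: fluorescence polarization (mP). Measure: percent inhibition from loss of millipolarization.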
# CAL PDZ FP-2 = inhibitors of human CAL PDZ peptide binding; AID 602252; 0.92% of 300,000 active; Q9HD26; purified CAL PDZ, TMR-peptide fluorescence polarization, 1 h; inhibition, % at 24.9 µM;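 active = mean inhibition of at least 30% with at least half of replicates also reaching 30%; inconclusive = no clear call, values can overlap the other calls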
# DENV2 CPE rescue = inhibitors of DENV2 cytopathic effect; DENV2-infected cells, cytopathic effect rescue, plate reader; CPE inhibition, % at 9.99 µM; 1.7% of 350,000 active; AID 651640; in the data active = CPE inhibition above about 20%, passing the limit was not always enough; inconclusive = no clear call, values can overlap the other calls; tested in BHK-21 cells
# SIRT5 inh = sirtuin-5 (human) deacylase inhibition. AID 652115. Purified SirT5, succinyl-peptide AMC, trypsin-coupled fluorescence. inhibition, % at 15 µM. 1.1% of 330,000 active. Q9NXA8; in the data active = inhibition above about 15%; inconclusive = no clear call, values can overlap the other calls
# Target sequence (Q9NXA8 whole entry, looked up): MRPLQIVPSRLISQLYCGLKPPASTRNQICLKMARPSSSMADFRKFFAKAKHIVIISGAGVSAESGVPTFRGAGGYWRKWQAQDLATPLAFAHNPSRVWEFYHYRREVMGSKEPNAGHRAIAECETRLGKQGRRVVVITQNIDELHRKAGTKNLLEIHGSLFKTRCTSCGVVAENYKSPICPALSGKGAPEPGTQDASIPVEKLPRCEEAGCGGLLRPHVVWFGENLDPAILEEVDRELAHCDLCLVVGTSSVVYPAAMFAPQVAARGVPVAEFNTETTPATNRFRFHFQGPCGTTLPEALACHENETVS
# Numbers stand for hits; 0 = inactive; ? = inconclusive; - = no result given; + = active, no number; ! = not confirmed by another sample. This is a sample that favours compounds with a hit; in the whole collection about 2.9% have one here.
SMILES,ERAP1 inh,S100A4 inh HTS,CAL PDZ FP-1,CAL PDZ FP-2,DENV2 CPE rescue,SIRT5 inh
CCc1c(C)c2cc(Cl)c(O)c(CN3CCCC3)c2oc1=O,36.5,0,-,0,?,0
O=C1NC(Cc2ccccc2)c2nc3ccc(Cl)cc3c(=O)n2-c2ccccc21 (centres undefined),0,0,-,-,68,0
O=C1c2ccccc2C(=O)c2c1ccc1c(=O)n(C3CCCCC3)[nH]c21,0,0,0,0,-,19
COc1cccc(-c2ncc3ccccc3c2COC(=O)c2ccc(F)cc2)c1,0,0,0,0,101.7,-
O=C(C[C@H]1CC[C@@H]2[C@H](COC[C@@H](O)CN2C(=O)c2ccccc2)O1)Nc1ccccc1,0,0,-,-,0,0
CCOc1ccccc1CNC(=O)c1cc2occc2n1C,0,183,0,-,0,0
CC1CCC2(CC1)NC(=O)N(CC(=O)NC1CCCCC1C)C2=O (centres undefined),0,0,0,33,0,-
N#C[C@H]1[C@H](c2ccccc2-c2ccccc2F)[C@@H](CO)N1C(=O)C1CC1,0,0,-,-,22,-
COc1cc(OC)cc(C(=O)NCCCNC(=O)c2ccccn2)c1,0,0,0,0,0,0
CCN1[C@@H]2c3ccc(-c4cccc(F)c4)c(=O)n3C[C@@H]2[C@@H](CO)[C@@H]1C(=O)N[C@H](C)c1ccccc1,0,0,-,-,0,27
C[C@H](CO)N1C[C@H](C)[C@H](CN(C)C(=O)Nc2ccc(F)cc2)Oc2ccc(N(C)C)cc2CC1=O,0,0,-,-,0,0
O=C(Nc1nnc(Cc2ccccc2F)s1)c1ccccc1Cl,0,0,0,0,78,0
CC(C)(C)c1ccc(CCC2OCC(C[N+]3(C)CCOCC3)O2)cc1 (centres undefined),104,0,0,0,0,0
CC(=O)c1ccc2c(c1)C1C=CCC1C(C(=O)O)N2 (centres undefined),0,0,0,0,0,32
CCc1nc(SCc2ccccc2C)n[nH]1,0,0,0,0,32,0
O=C([C@H]1[C@H](CO)[C@H]2Cn3c(cccc3=O)[C@@H]1N2S(=O)(=O)c1ccccc1F)N1CCCCC1,0,0,-,-,0,0
CC(C)NC(=O)N(C)C[C@H]1Oc2cc(-c3ccncc3)ccc2S(=O)(=O)N([C@H](C)CO)C[C@@H]1C,0,0,-,-,0,0
Cc1cc(NC(=O)CCN2C(=O)C3C4CCC(C4)C3C2=O)cc(C)c1Br (centres undefined),-,-,0,0,-,-
COc1ccc(N=C(c2ccccc2)c2c(C)[nH]n(-c3ccccc3)c2=O)c(OC)c1,0,0,0,36,0,0
Cc1noc(C)c1NC(=O)Nc1ccc2c(c1)C(=O)N([C@@H](C)CO)C[C@@H](C)[C@H](CN(C)C(=O)Nc1cccc3ccccc13)OCCCC[C@@H](C)O2,-,-,-,-,0,-
CCCCN(C(=O)c1cc(-c2ccco2)nc2ccccc12)c1c(N)n(CCCC)c(=O)[nH]c1=O,0,0,0,0,108.7,0
COc1ccccc1NC(=O)CN1CCN(C(=O)C2CCCO2)CC1 (centres undefined),0,0,0,-,0,45.6
CC1(C)Cc2c(sc3c2c(=N)n(Cc2ccco2)c(=O)n3Cc2ccc(F)cc2)CO1,-,-,0,0,-,-
Cc1oc(-c2cccs2)nc1CN1CCN(CCC(C)C)C(CCO)C1 (centres undefined),0,0,0,0,0,17
Cc1ccc(SCC(=O)OCC(=O)NCc2cccs2)cc1,0,0,0,0,0,0
SMILES,ERAP1 inh,S100A4 inh HTS,CAL PDZ FP-1,CAL PDZ FP-2,DENV2 CPE rescue,SIRT5 inh
CCC(=O)N1C[C@@H](C)[C@@H](OC)CN(C)C(=O)c2cc(NC(=O)c3ccc(F)cc3)ccc2OC[C@H]1C,0,0,-,-,0,0
Cc1ccc(S(=O)(=O)Nc2ccc3c(c2)C(=O)N([C@H](C)CO)C[C@H](C)[C@@H](CN(C)S(=O)(=O)c2ccccc2)O3)cc1,0,0,-,-,39,0
Cc1noc(C)c1S(=O)(=O)Nc1ccc2c(c1)C(=O)N([C@@H](C)CO)C[C@@H](C)[C@H](CN(C)Cc1ccc(Cl)c(Cl)c1)OCCCC[C@@H](C)O2,0,0,-,-,0,20
CCOC(=O)C1CCN(c2c(C(=O)c3ccccc3)cnc3ccc(Cl)cc23)CC1,0,0,0,-,34,-
COc1cccc(-c2cn(CC[C@H]3CC[C@H](NS(=O)(=O)Cc4ccccc4)[C@@H](CO)O3)nn2)c1,0,0,-,-,0,0
C/C=C/c1cnc2c(c1)C(=O)N([C@H](C)CO)C[C@@H](C)[C@@H](CN(C)S(=O)(=O)c1cn(C)cn1)O2,0,0,-,-,0,0
CC(C)NC(=O)Nc1ccc2c(c1)C(=O)N([C@@H](C)CO)C[C@H](C)[C@@H](CN(C)S(=O)(=O)c1ccccc1)OCCCC[C@H](C)O2,0,0,-,-,0,0
Cc1ccc(CNC(=O)N[C@@H](Cc2ccccc2)C(=O)O)cc1,0,0,0,0,0,17
O=C(CN1CCOCC1)N[C@@H]1CC[C@@H](CCNC(=O)Nc2cc(F)ccc2F)O[C@H]1CO,0,0,-,-,0,0
CC(C)Oc1ccc(C(=O)NCCCNC(=O)c2ccccn2)cc1,0,0,0,-,0,17
CN(C)S(=O)(=O)n1cc(/C=C(\NC(=O)c2ccccc2Cl)C(=O)NCCCn2ccnc2)c2ccccc21,0,0,0,0,0,19
C=CCOc1ccc(CNCc2cccnc2)cc1OCC,0,0,0,0,22,0
C[C@H]1CN([C@@H](C)CO)C(=O)c2cccc(NC(=O)C3CCCCC3)c2O[C@H]1CN(C)C(=O)Nc1ccc2c(c1)OCO2,0,0,-,-,0,0
COc1ccc(NC(=O)N(C)C[C@@H]2Oc3ccc(NC(=O)c4ccncc4)cc3CC(=O)N([C@@H](C)CO)C[C@H]2C)cc1,-,0,-,-,0,0
COc1cccc(S(=O)(=O)N(C)C[C@@H]2Oc3cc(C4=CCCC4)ccc3S(=O)(=O)N([C@H](C)CO)C[C@H]2C)c1,0,0,-,-,55,23
CNC[C@H]1OCCCC[C@@H](C)Oc2ccc(N(C)C)cc2C(=O)N([C@H](C)CO)C[C@H]1C,0,0,-,-,?,15
Cc1ccc(NC(=O)COC(=O)Cn2ccc(=O)[nH]c2=O)cc1C,0,0,0,40,0,0
CCCNC(=O)N(C)C[C@@H]1Oc2cc(C#CCC(C)C)ccc2S(=O)(=O)N([C@@H](C)CO)C[C@H]1C,0,0,-,-,35.7,0
CC(=O)N(C)C[C@H]1Oc2ncc(C#Cc3cccc(F)c3)cc2C(=O)N([C@H](C)CO)C[C@@H]1C,0,0,-,-,0,0
C[C@H]1CN([C@@H](C)CO)C(=O)Cc2cc(NS(=O)(=O)c3cccs3)ccc2O[C@H]1CN(C)S(=O)(=O)c1ccc(F)cc1,0,0,-,-,0,0
COc1ccc(NC(=O)N(C)C[C@@H]2Oc3ncc(-c4cccnc4)cc3C(=O)N([C@H](C)CO)C[C@@H]2C)cc1,0,0,-,-,0,0

# Assay outcomes as filed in PubChem BioAssay.
